SENP7 block = blocks the human protease SENP7. actives 1.5% (n = 330,000). Q9BQF6. AID 434973. recombinant SENP7, Z-RLRGG-aminoluciferin luminescence, 40 min. inhibition, % at 5 µM;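 active = inhibition above about 50% at the single test dose, limit read from the data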;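 note: plate controls were DMSO with enzyme for no effect and no enzyme buffer wells for full effect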
SENP8 block-1 = inhibitors of human SENP8 protease; recombinant SENP8, Nedd8 substrate fluorescence; inhibition, % at 20 µM; actives 0.64% (n = 360,000); in the data active = inhibition mostly above about 40%, no sharp cut-off; inactive = mostly below about 27%
Target sequence (Q96LD8 whole entry, looked up): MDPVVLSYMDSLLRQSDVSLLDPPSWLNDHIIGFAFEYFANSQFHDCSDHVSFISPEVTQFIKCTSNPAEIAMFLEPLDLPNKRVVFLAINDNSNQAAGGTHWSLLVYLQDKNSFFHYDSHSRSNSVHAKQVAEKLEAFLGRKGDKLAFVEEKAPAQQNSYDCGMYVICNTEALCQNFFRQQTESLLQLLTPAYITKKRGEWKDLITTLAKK
SENP1 FRET inh = SENP1 (human) catalytic domain inhibition; recombinant SENP1 catalytic domain, CyPet-SUMO1-YPet FRET cleavage; inhibition, % at 10 µM; actives 0.21% (n = 360,000);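 active = inhibition at least 30% at 10 µM, raw YFP signal under a set limit, fluorescence ratio 0.5 to 1.5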;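 note: 0% = enzyme with DMSO and 100% = no enzyme wells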
Target sequence (Q9P0U3 419-644 limits assumed): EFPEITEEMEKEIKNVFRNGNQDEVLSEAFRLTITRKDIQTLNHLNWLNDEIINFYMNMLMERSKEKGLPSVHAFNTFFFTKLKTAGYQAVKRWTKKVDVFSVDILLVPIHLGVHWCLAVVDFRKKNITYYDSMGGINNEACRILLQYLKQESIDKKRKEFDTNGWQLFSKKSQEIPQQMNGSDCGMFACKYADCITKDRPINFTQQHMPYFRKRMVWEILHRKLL
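Test system: human SENP1 catalytic domain; medium: Tris pH 8 buffer plus EDTA, NaCl, BME, BSA, NP40, catalase; incubation: 50 min reaction at room temperature; technique: FRET, CFP and YFP emission; controls: no-enzyme low control and enzyme-plus-DMSO high control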
SENP8 block-2 = inhibitors of human SENP8 protease; inhibition, % at 10 µM; Q96LD8; actives 1.2% (n = 330,000); purified SENP8, Z-RLRGG-aminoluciferin cleavage, luminescence; in the data active = inhibition above about 50%
CendR NRP1 mod = NRP-1/CendR interaction modulation. inhibition, % at 25 µM. actives 0.85% (n = 360,000). O14786. FAM-RPARPAR peptide binding to NRP-1, fluorescence polarization. AID 602438;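 active = inhibition or corrected inhibition above about 18%, plus a signal ratio from 0.5 to 1.5, limit read from the data, passing the limit was not always enough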
SENP6 block = blocks the human protease SENP6; Recombinant SENP6 catalytic domain, aminoluciferin luminescence; inhibition, % at 10 µM; AID 2599; actives 1.8% (n = 330,000);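 active = inhibition above about 50% at the single tested dose, limit read from the data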;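 note: plate controls were DMSO wells with enzyme for no effect and DMSO wells lacking enzyme for full effect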
Starred values were filed as active, the others as inactive; . = no result shown. The list is not random: actives were taken first. Their share in the collection is about 3.3%.

SMILES | SENP7 block | SENP8 block-1 | SENP1 FRET inh | SENP8 block-2 | CendR NRP1 mod | SENP6 block
CC(=O)Nc1ccc(S(=O)(=O)NCC(=O)NCCCc2ccccc2)cc1 | -1 | -2 | -2 | 5 | 14 | -13
CC[N+](CC)=N/N=C1\C=CC[N+]([O-])=C1 | . | 10 | 0 | . | -7 | .
O=C(CSc1cccc[n+]1[O-])Nc1cc(S(=O)(=O)N2CCOCC2)ccc1N1CCOCC1 | -5 | 9 | 1 | -11 | 28* | -5
O=C1C=C(OCCCl)CC(c2cccc(Cl)c2)O1 (stereo unspecified) | . | 21 | 1 | . | 8 | .
O=C(N/N=C/c1ccc2c(c1)OCO2)c1cc(-c2ccco2)nc2ccccc12 | -5 | -405 | 0 | -1 | -24 | -13
COc1ccc(S(=O)(=O)N2CCCN(CC(=O)Nc3ccc(NC(C)=O)cc3)CC2)cc1 | 6 | 11 | -1 | 1 | 39* | 1
Cc1ccc(NC2=CC(=O)CCC2)cc1C | -3 | -89 | -58 | 7 | 46* | 3
O=C1/C(=C/c2ccc(O)c(O)c2)SC(=S)N1Nc1ccccc1 | . | 28 | 36* | . | -188 | .
Cn1c(N)c(C(=O)COC(=O)/C=C/c2ccc(Cl)c(Cl)c2)c(=O)n(C)c1=O | 2 | -10 | -2 | -5 | 25* | 7
CC1(C(=O)NS(=O)(=O)c2ccccc2C(F)(F)F)CCN1C(=O)CCc1cccs1 (stereo unspecified) | . | 16 | 2 | . | 6 | .
O=C(NCCc1ccc(C(F)(F)F)cc1)C1CC(=O)N(Cc2ccccc2)C1 (stereo unspecified) | -5 | -2 | -1 | -1 | 2 | -3
O=C(Nc1ccc2c(c1)OCCO2)c1cccc2nc3ccccc3nc12 | 1 | 32 | 3 | -2 | 10 | -16
Cc1cc2ccccc2c(=O)[nH]1 | -1 | -62 | 2 | 1 | -2 | -2
O=C(c1ccc(COc2ccc(F)cc2)o1)n1cccn1 | 2 | 8 | 1 | 3 | 1 | 37
Cc1ccc(C(=O)NCC(=O)OCC(=O)c2cc(C)n(Cc3ccco3)c2C)cc1 | -1 | 8 | -4 | 11 | 33* | -4
O=C(NC1CCCCC1)C(c1ccnc2ccccc12)n1c(=O)c(-c2ccccc2)nc2ccccc21 (stereo unspecified) | . | -429 | -3 | . | -5 | .
COC(=O)Oc1ccc(/C=N/NC(=O)CN(c2ccccc2Br)S(C)(=O)=O)cc1OC | 4 | 11 | 3 | -6 | 23* | 4
CCc1ccc(NC(=O)Cn2cnc3c(=O)n(C)c(=O)n(C)c32)cc1 | -4 | 11 | -2 | 3 | 4 | -15
CC(C)c1ccc(NC(=O)CN2C(=O)NC3(CCCC3)C2=O)cc1 | -5 | 0 | 2 | 1 | 24* | -5
CC(CN1CCOCC1)OC(=O)c1ccc2c(c1)OCCO2 (stereo unspecified) | 7 | 25 | 2 | 2 | 27* | -2
COc1ccc(NC(=O)c2oc3ccccc3c2NC(=O)C2CC2)cc1OC | -5 | -21 | 0 | -6 | 30* | -1
Cc1ccc(CNc2ccc(O)cc2)cc1 | 5 | 72* | 2 | 44 | 10 | 48
CN(C(=O)COC(=O)Cc1c(Cl)cccc1Cl)C1CCS(=O)(=O)C1 (stereo unspecified) | 6 | 22 | 1 | 1 | 26* | -1
CCOC(=O)C(=O)Nc1ccc(OCc2ccccc2)cc1 | 14 | 11 | -2 | -21 | -4 | -66
O=C(O)c1ccccc1C1=Nc2ccc(O)cc2Oc2cc(O)ccc21 | 6 | 12 | 59* | -1 | 134 | 5
SMILES | SENP7 block | SENP8 block-1 | SENP1 FRET inh | SENP8 block-2 | CendR NRP1 mod | SENP6 block
CCn1c(SC(C)C(=O)Nc2ccc3c(c2)OCCO3)nnc1C1CC1 (stereo unspecified) | 4 | 12 | 1 | 4 | 8 | 6
CC1CCCCC1NC(=O)CSc1nnc(-c2ccco2)n1N (stereo unspecified) | . | 6 | 1 | . | 4 | .
Cc1ccc2cccc(NC3OC(=O)c4ccccc43)c2n1 (stereo unspecified) | 36 | 10 | -23 | 22 | 5 | 51*
Cc1sc(NC(=O)c2cccs2)nc1-c1ccccc1 | -7 | -31 | -1 | -16 | 12 | -32
CCC1(c2ccc(F)cc2)NC(=O)N(CC(=O)Nc2cccc(S(=O)(=O)N3CCCCC3)c2)C1=O (stereo unspecified) | 1 | 14 | 2 | 0 | 31* | -7
Cc1cc(C)n(CCc2nc(-c3cccs3)cs2)n1 | 6 | 18 | 0 | -2 | 31* | -12
CC(=O)c1ccc(OCCCC(=O)Nc2nnc(C3CC3)s2)cc1 | 3 | -3 | -5 | 9 | -6 | -4
O=C(Nc1ccc(F)cc1)C(c1cccc(F)c1)N1CCN(Cc2c(F)cccc2Cl)CC1 (stereo unspecified) | . | 12 | 3 | . | -5 | .
CCn1c(C)nc2cc(OC)ccc21 | 5 | 9 | 2 | 0 | 21* | -13
CC(C)N1C(=O)CC(Nc2cccc3cccc(N)c23)C1=O (stereo unspecified) | . | -84 | -26 | . | -4 | .
CC(=O)OCC(=O)C1(O)CCC2C3CC(C)C4=CC(=O)C=CC4(C)C3=CCC21C (stereo unspecified) | . | 10 | 1 | . | 19* | .
COc1ccc2c(c1)O/C(=C\c1sccc1C)C2=O | 71* | -86 | -132 | 50 | -3 | 79*
COc1ccc(N2CCN(C3CCCN(C(=O)CN4CCCCC4=O)C3)CC2)cc1 (stereo unspecified) | -6 | 20 | 2 | -8 | -2 | -22
COc1cccc2c1C(=O)C=C(C)C2=O | 2 | -281 | 4 | -2 | -6 | -5
COC1=CC(=O)c2c(ccc3ncnc(N)c23)C1=O | . | 84* | 7 | . | 22 | .
COC(=O)[C@]12CCCCC=C1N(Cc1ccc(Cl)cc1Cl)C(=O)[C@H](CC(=O)NCc1cccc(C(F)(F)F)c1)C2 | . | 7 | 1 | . | -10 | .
Cc1nc(CSc2ccc(Cl)cc2)cs1 | 0 | 25 | 0 | -9 | 2 | 13
COc1ccc2[nH]c(C)c(CN3CCCCC3)c(=O)c2c1 | 5 | -194 | -1 | -2 | 32* | -8
O=C(c1n[nH]c2ccccc12)N1CCN(S(=O)(=O)c2ccc3ccccc3c2)CC1 | 0 | 11 | 3 | -9 | 47* | 2
C#Cc1cccc(Nc2nc(NCc3ccccc3OC)nc3ccsc23)c1 | . | -492 | -1 | . | 4 | .
CS(=O)(=O)Cc1cc(Sc2ccccc2)nc(-c2ccncc2)n1 | 3 | 12 | 2 | -1 | 23* | 11
Cc1occc1C(=O)Nc1ccc(S(N)(=O)=O)cc1 | 4 | 6 | -1 | -9 | 0 | 6
COc1cc(C(=O)Nc2ccccc2N2CCOCC2)ccc1OCc1c(C)noc1C | 3 | 4 | 0 | -13 | 27* | -13
O=C(Nc1ccc(Cl)c(C(F)(F)F)c1)[C@@H]1CC=C[C@@H]2CCN(C3CC3)C(=O)[C@@H]21 | -13 | 4 | 4 | 5 | 24* | -22

High-throughput results deposited in PubChem BioAssay by Sanford-Burnham Center for Chemical Genomics.
